Test results taken from article PMC3099476 (Toxicology and applied pharmacology, 2011).

Tests used:
B6C3F1 male mice [1] = experiment: Liver histology necrosis score; type: in vivo, mouse; conditions: score 0 absent to 4 severe
Method in brief: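 Six-week male B6C3F1 mice, fasted overnight, dosed at 0800 with the analgesic hepatotoxicant IP, then immediately the test compound (MPT inhibitor, 50 or 10 mg/kg IP) or vehicle. Hepatotoxicant was 200 mg/kg IP in the 10 mg/kg arm. Saline controls included; 3–6 mice per group. Killed at 4 h. Liver H&E sections scored blind by three reviewers, 0 (absent) to 4 (severe); mean ± SE.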

B6C3F1 male mice [2] = experiment: Serum ALT in APAP toxicity; type: in vivo, mouse
HIF-1α = conditions: B6C3F1 male mice with APAP toxicity; 1 h; ref James et al., 2006; cited from earlier work
[3] = test system: APAP protein adducts in liver; experiment: Hepatic APAP protein adducts; type: in vivo, mouse
[4] = APAP 200 mg/kg IP followed by pimonidazole 60 mg/kg IP vs APAP/vehicle, 1 h

Compound | Necrosis Scores at 4 hours, Mean (B6C3F1 male mice [1]; Table 1A, CYC 50 mg/kg experiment) | Necrosis Scores at 4 hours, Mean (B6C3F1 male mice [1]; Table 1B, CYC 10 mg/kg experiment) | ALT vs saline (B6C3F1 male mice [2]; APAP 200 mg/kg IP followed by CYC 10 mg/kg IP or vehicle, 4 h) | Serum ALT, time course (B6C3F1 male mice [2]; APAP 200 mg/kg IP, at 2, 4, 8, 24 and 48 h, vs saline) | Serum ALT levels (B6C3F1 male mice [2]; APAP 15, 30, 100, or 200 mg/kg IP, sacrificed at 1 h, vs saline) | Serum ALT vs saline (B6C3F1 male mice [2]; APAP followed by CYC 50 mg/kg IP or vehicle, 4 h) | HIF-1α induction (HIF-1α) | Hepatic APAP protein adducts vs saline ([3]; APAP followed by CYC 50 mg/kg IP or vehicle, 1, 2, and 4 h) | Hepatic protein adducts vs saline ([3]; APAP/veh or APAP/CYC 10 mg/kg, 1 h) | APAP protein adducts ([3]; APAP/veh or APAP/CYC 10 mg/kg, 4 h (data not shown)) | Hepatic APAP protein adduct levels ([3]; separate experiment, APAP/veh or APAP/CYC 10 mg/kg, 1 h) | Serum ALT (B6C3F1 male mice [2]; [4]) | Hepatic APAP protein adducts [3, 4] | Effect of pimonidazole on APAP metabolism ([3]; pimonidazole 60 mg/kg IP after APAP 200 mg/kg IP, 1 h)
CC(=O)Nc1ccc(O)cc1 [APAP, N-acetyl-p-aminophenol] | 3 | 2 | significantly increased | significantly increased above saline | No significant changes | significantly increased | induction of HIF-1α | increased | increased above saline | comparable | elevated | – | – | –
O=[N+]([O-])c1nccn1CC(O)CN1CCCCC1 (centres unmarked) [pimonidazole] | – | – | – | – | – | – | – | – | – | – | – | comparable | comparable | no inhibitory affect on APAP metabolism
